Assay results pooled from the literature.

The viability of `Cc1cccc2c(CNCC3(N4CCCC4)COC3)c[nH]c12` is reported as 60.4% (GBM6; cell growth or viability; 30 µM, 48 h).
`CCCCCCCc1cc(=O)c2ccccc2[nH]1` gave an IC50 of > 10 µM (HEK293; cell growth or viability).
With `N.N.[Cl][Pt][Cl]` the EC50 was 2.8 µM (SK-MEL-28; cell growth or viability, resazurin; dark).
With `COc1cc(C)[nH]c(=O)c1CNC(=O)c1c(C)n([C@H](C)C2CCN(CC(F)(F)F)CC2)c2ccccc12` the GI50 was 0.39 µM (KARPAS-422; cell growth or viability; 8 days).
`[H]/N=C(/N)N[C@H]1[C@H](O)[C@@H](O)[C@H](O[C@@H]2O[C@@H](C)[C@](O)(C=O)[C@H]2O[C@@H]2O[C@@H](CO)[C@H](O)[C@@H](O)[C@@H]2NC)[C@@H](N/C(N)=N\[H])[C@@H]1O` has an MIC of 12.5 µg/mL (Mycobacterium avium; microbial growth; ATCC25291).
`COc1ccc(OC)c(C=CC(=O)NC2CCC(CN3CCC(c4c[nH]c5ccccc45)CC3)CC2)c1` (stereo not shown) has an IC50 of > 10 µM (HEK293; cell growth or viability).
With `c1ccc(-c2ccc(C(c3ccccc3)n3ccnc3)cc2)cc1` (stereo not shown) the IC50 was 30 to 40 µM (Vesicular stomatitis virus; viral entry, inhibitor; Vero C1008; pseudovirus).
With `Oc1cccc(C2CCCN(CCc3c[nH]c4ccccc34)C2)c1` (stereo not shown) the IC50 was > 10 µM (HEK293; cell growth or viability).
`Cc1cccc2[nH]cc(CNCC3(N4CCCC4)COC3)c12` gave a viability of 77.5% (GBM6; cell growth or viability; 30 µM, 48 h).
`Cc1ccc(-c2nc3ccc(C)cn3c2CC(=O)N(C)C)cc1` gave an MIC of > 50 µM (Mycobacterium avium; microbial growth; 6 days).
`O=C(NC1CCC(CN2CCC(c3c[nH]c4ccccc34)CC2)CC1)c1[nH]c(=O)[nH]c(=O)c1F` (stereo not shown) has an IC50 of > 10 µM (HEK293; cell growth or viability).
For `O=c1c2ccccc2[se]n1-c1ccccc1`, the inhibition was 43% (HEK293; cell growth or viability, MTT; 125 µM, 72 h).
The MIC of `COc1nc2ccc(Br)cc2cc1[C@@H](c1ccccc1)[C@@](O)(CCN(C)C)c1cccc2ccccc12` is reported as 0.05 µg/mL (Mycolicibacterium phlei; microbial growth).
